{"data": "Published values gathered from unrelated publications", "SLC22A2": "Solute carrier family 22 member 2 (SLC22A2, Homo sapiens, UniProt O15244)", "CNR2": "Cannabinoid receptor 2 (CNR2, Homo sapiens, UniProt P34972)", "MMP2": "72 kDa type IV collagenase (MMP2, Homo sapiens, UniProt P08253)", "ADRB2": "Beta-2 adrenergic receptor (ADRB2, Homo sapiens, UniProt P07550)", "note": "Lines come from different studies, so protocols differ."}
{"Compound": "CNC(=O)c1cc2c(Oc3ccc(NC(=O)C4(C(=O)Nc5ccc(F)cc5)CC4)cc3)ccnc2cc1OC", "target": "Epithelial discoidin domain-containing receptor 1 (DDR1, Homo sapiens, UniProt Q08345)", "assay": "enzyme activity, inhibitor, radiometric", "IC50": "0.013 µM"}
{"Compound": "COc1ccc2nc(/N=C3/NC(=O)C(=Cc4cc(I)c(O)c(OC)c4)S3)sc2c1", "target": "Aldo-keto reductase family 1 member B1 (Akr1b1, Rattus norvegicus, UniProt P07943)", "assay": "enzyme activity, inhibitor, absorbance", "conditions": "pH 6.2", "IC50": "> 50 µM"}
{"Compound": "O=C(O)CSc1nnc(Br)n1-c1ccc(C2CC2)c2ccccc12", "target": "SLC22A2", "assay": "transporter uptake, inhibitor", "system": "MDCK-II", "conditions": "5 min", "IC50": "> 300 µM"}
{"Compound": "O=C(Nc1ccc(Cl)cc1)Nc1cccc(-c2ccc[nH]2)c1", "target": "CNR2", "assay": "calcium signal, antagonist", "IC50": "> 10 µM"}
{"Compound": "CCS(=O)(=O)N1CC(CC#N)(n2cc(-c3ncnc4[nH]ccc34)cn2)C1", "target": "SLC22A2", "assay": "transporter uptake, inhibitor, radiometric", "conditions": "2 min", "IC50": "11.6 µM"}
{"Compound": "Cc1c(C(=O)NN2CCCCC2)nc(-c2ccc(Cl)cc2Cl)n1-c1ccc(OS(=O)(=O)CCCC(F)(F)F)cc1", "target": "CNR2", "assay": "GTPγS binding, antagonist", "conditions": "cell membranes", "IC50": "0.32 µM"}
{"Compound": "CC(C)c1nc(CN(C)C(=O)N[C@@H](CCN2CCOCC2)C(=O)N[C@H](CC[C@H](Cc2ccccc2)NC(=O)OCc2cncs2)Cc2ccccc2)cs1", "target": "SLC22A2", "assay": "transporter uptake, inhibitor", "system": "MDCK-II", "IC50": "33 µM"}
{"Compound": "Cc1noc(-c2cc3cc(-c4nc(C(=O)NCc5cccnc5)[nH]c4C)ccc3[nH]2)n1", "target": "MMP2", "assay": "enzyme activity, inhibitor", "IC50": "> 20 µM"}
{"Compound": "COc1cc(O)c(CC=C(C)C)c(O)c1C(=O)/C=C/c1ccc(O)cc1", "target": "Cytochrome P450 1B1 (CYP1B1, Homo sapiens, UniProt Q16678)", "assay": "enzyme activity, inhibitor, fluorescence", "conditions": "15 min, pH 7.4", "IC50": "0.34 µM"}
{"Compound": "O=C(NO)c1ccc(CN(c2cnccn2)c2cnccn2)cc1", "target": "Polyamine deacetylase HDAC10 (HDAC10, Homo sapiens, UniProt Q969S8)", "assay": "enzyme activity, inhibitor, fluorescence", "IC50": "> 10 µM"}
{"Compound": "CC[Si](C#Cc1ccc2c(c1)C=C([N+](=O)[O-])C(C(F)(F)F)O2)(CC)CC (stereo not shown)", "target": "P2Y purinoceptor 6 (P2RY6, Homo sapiens, UniProt Q15077)", "assay": "calcium signal, antagonist", "IC50": "~1 µM"}
{"Compound": "COc1cc(N)c(Cl)cc1C(=O)NC1CCN(CCCOc2ccc(F)cc2)CC1OC (stereo not shown)", "target": "ADRB2", "assay": "ligand displacement, radioligand", "conditions": "cell membranes", "IC50": "587 µM"}
{"Compound": "Cc1noc(-c2cc3cc(-c4nc(C(=O)NCc5ccccc5)[nH]c4C)ccc3[nH]2)n1", "target": "MMP2", "assay": "enzyme activity, inhibitor", "IC50": "> 20 µM"}
{"Compound": "Cc1ccc(S(=O)(=O)N2C(=O)COC23C=CC(=O)C=C3)cc1", "target": "MMP2", "assay": "enzyme activity, inhibitor, fluorescence", "IC50": "6.8 µM"}
{"Compound": "CCCC[C@H](NC(=O)C1CN(C)C1)c1ncc(-c2cc3ccccc3nc2OC)[nH]1", "target": "Histone deacetylase 7 (HDAC7, Homo sapiens, UniProt Q8WUI4)", "assay": "enzyme activity, inhibitor", "IC50": "> 30 µM"}
{"Compound": "Cn1nc(C(=O)NCc2ccc(C(=O)O)cc2)cc1-c1ccc2[nH]c(-c3ccncc3)cc2c1", "target": "MMP2", "assay": "enzyme activity, inhibitor", "IC50": "> 22 µM"}
{"Compound": "CN(CCC(=O)O)C(=O)c1ccc2c(c1)CC[C@@H]1[C@@H]2CC[C@]2(C)C(c3cncc(F)c3)=CC[C@@H]12", "target": "Ileal sodium/bile acid cotransporter (SLC10A2, Homo sapiens, UniProt Q12908)", "assay": "transporter uptake, inhibitor", "IC50": "49 µM"}
{"Compound": "COc1cccc2sc(N(CCN3CCCC3)C(=O)c3ccc(Cl)s3)nc12", "target": "Short transient receptor potential channel 6 (Trpc6, Mus musculus, UniProt Q61143)", "assay": "calcium signal, fluorescence", "IC50": "63.9 µM"}
{"Compound": "NCC1OC(c2ccccc2)Cc2c1ccc(O)c2O (stereo not shown)", "target": "ADRB2", "assay": "ligand displacement, radioligand", "conditions": "cell membranes", "IC50": "84.7 µM"}
